Like-named read-outs stand apart in the source and are kept apart here.
Assays:
[1] = cited from earlier work
[2] = system: human whole blood; conditions: cited from earlier work
[3] = clinical; conditions: human, in vivo, po
[4] = system: IL‐18; test: Ex vivo LPS/ATP stimulation of whole blood from participants: IL‐18 production; format: cell-based, human
[5] = system: CYP3A4; conditions: in vivo
[6] = clinical; conditions: human, in vivo, n = 6, mean; for AUC: AUC0–tau; for Cmax: C max
[7] = Safety: adverse events and laboratory findings in healthy volunteers; format: in vivo, human
How it was run: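 Healthy volunteers receiving at least one dose of study drug formed the safety population. End points were incidence and severity of AEs, and baseline changes in vital signs, clinical laboratory tests and 12-lead ECG. DDI stage: one cohort of nine, test compound given fasted with co-administered midazolam. Other stages: single oral 150–1800 mg; 300 or 900 mg b.i.d.; 600 mg fasted then after high-fat meal.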

[8] = clinical; conditions: human, in vivo, 600 mg, fasted period, n = 8, mean
[9] = Urinary PK; format: in vivo, human; conditions: multiple b.i.d. dosing (MAD)
[10] = cynomolgus monkey, 4‐week study; cited from earlier work
[11] = system: CYP3A4; test: In vitro CYP3A4 induction assays and preliminary PBPK modeling; format: in vitro ADME; conditions: unpublished data
[12] = system: IL‐1β; test: Ex vivo LPS/ATP stimulation of whole blood from participants: IL‐1β production; format: cell-based, human; conditions: for maximum mean inhibition of IL‐1β production: relative to baseline
How it was run: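 Whole blood from participants was drawn predose and at postdose timepoints. MAD dosing was oral 300 or 900 mg b.i.d. on days 1–6 plus one morning dose on day 7, fasted. Blood was stimulated ex vivo with an LPS plus ATP cocktail. Secreted IL-1β was the mean of two technical replicates. Inhibition = [1−(postdose/predose stimulated level)]×100%. IC90 came from a sigmoid Emax fit against time-matched plasma drug levels (HPLC-MS/MS).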

[13] = 600 mg, high‐fat vs fasted
[14] = for C min: steady‐state (day 7), n = 6, mean
[15] = for DN AUC0–last / CL/F: SAD, fasted, n = 6, mean
[16] = single 150‐mg, 450‐mg and 900‐mg doses
[17] = 300 mg, MAD 300 mg b.i.d., first dose (day 1)
[18] = 300 mg, MAD 300 mg b.i.d., steady‐state (day 7)
[19] = 900 mg, MAD 900 mg b.i.d., first dose (day 1)
[20] = 900 mg, MAD 900 mg b.i.d., steady‐state (day 7)
[21] = single doses of 600 mg, both fasted and high‐fat periods

CN[C@@H]1COc2c(S(=O)(=O)NC(=O)Nc3c4c(cc5c3CCC5)CCC4)cnn2C1 [GDC‐2394, (S)‐N‐((1,2,3,5,6,7‐hexahydro‐s‐indacen‐4‐yl)carbamoyl)‐6‐(methylamino)‐6,7‐dihydro‐5H‐pyrazolo[5,1‐b][1,3]oxazine‐3‐sulfonamide]
blood:plasma ratio [1]: 0.6
in vitro human whole blood IC90 [2]: 0.639 µg/mL
IC90 ([2]; read-out: in vitro human whole blood IC90): 1480 nM
half-life [3]: 4.1 to 8.6 h
AUC(0-t) ([3]; 150 mg): 53.5 µg·h/mL
Cmax ([3]; 150 mg): 8110 ng/mL
Tmax ([3]; 150 mg): 2.1 h
Vd/F ([3]; 150 mg): 16.7 L
half-life ([3]; 150 mg): 4.1 h
AUC(0-inf) ([3]; 450 mg): 138 µg·h/mL
AUC(0-t) ([3]; 450 mg): 138 µg·h/mL
Cmax ([3]; 450 mg): 22900 ng/mL
Tmax ([3]; 450 mg): 2 h
Vd/F ([3]; 450 mg): 30.2 L
half-life ([3]; 450 mg): 5.8 h
AUC(0-inf) ([3]; 900 mg): 317 µg·h/mL
AUC(0-t) ([3]; 900 mg): 317 µg·h/mL
Cmax ([3]; 900 mg): 50400 ng/mL
Tmax ([3]; 900 mg): 2 h
Vd/F ([3]; 900 mg): 34.9 L
half-life ([3]; 900 mg): 6.8 h
AUC(0-inf) ([3]; 1800 mg): 739 µg·h/mL
AUC(0-t) ([3]; 1800 mg): 738 µg·h/mL
Cmax ([3]; 1800 mg): 101000 ng/mL
Tmax ([3]; 1800 mg): 4 h
Vd/F ([3]; 1800 mg): 32.1 L
half-life ([3]; 1800 mg): 8.6 h
mean inhibition of IL‐18 production across most of the 7‐day dosing period ([4]; 900‐mg b.i.d.): greater than 99%
IC90 ([4]; Homo sapiens, read-out: estimated plasma IC90 for IL‐18 inhibition): ~2500 nM
inhibition of IL‐18 production (in words) ([4]; all SAD cohorts): Near‐complete or complete inhibition
time for which IL‐18 inhibition was sustained [4, 16]: ~ 8 h
time for which IL‐18 inhibition was sustained ([4]; single 1800‐mg dose): ~ 24 h
CYP3A4 induction potential / impact on systemic exposure of midazolam and 1‐hydroxymidazolam ([5]; human): minimal CYP3A4 induction potential
CYP3A4 induction potential / impact on systemic exposure of midazolam and 1‐hydroxymidazolam [5]: did not have an apparent impact
AUC [6, 17]: 82 µg·h/mL
AUC [6, 18]: 92.2 µg·h/mL
Cmax [6, 17]: 15300 ng/mL
Cmax [6, 18]: 16400 ng/mL
AUC [6, 19]: 301 µg·h/mL
AUC [6, 20]: 327 µg·h/mL
Cmax [6, 19]: 52700 ng/mL
Cmax [6, 20]: 51000 ng/mL
participants with events consistent with hepatic injury ([7]; DDI stage, after completion of GDC‐2394 dosing): Three
time to recovery from severe DILI ([7]; DDI stage, both participants): ≤ 3 months
total number of events considered related to study treatment ([7]; DDI stage, n = 9): 14
peak elevation of ALT ([7]; MAD 900 mg b.i.d., one subject, day 14): 1.67 × the upper limit of normal [ULN]
Subjects with at least one AE leading to dose modification/interruption ([7]; MAD, all GDC‐2394 (n = 12)): 0
Subjects with at least one AE leading to withdrawal from treatment ([7]; MAD, all GDC‐2394 (n = 12)): 0
Subjects with at least one AE with fatal outcome ([7]; MAD, all GDC‐2394 (n = 12)): 0
Subjects with at least one grade 3–5 AE (at greatest intensity) ([7]; MAD, all GDC‐2394 (n = 12)): 0
Subjects with at least one related AE ([7]; MAD, all GDC‐2394 (n = 12)): 4 (33.3%)
Subjects with at least one related serious AE ([7]; MAD, all GDC‐2394 (n = 12)): 0
Subjects with at least one serious AE ([7]; MAD, all GDC‐2394 (n = 12)): 0
Total number of AEs ([7]; MAD, all GDC‐2394 (n = 12)): 18
Total number of deaths ([7]; MAD, all GDC‐2394 (n = 12)): 0
Total number of subjects with at least one AE ([7]; MAD, all GDC‐2394 (n = 12)): 8 (66.7%)
Total number of subjects withdrawn from study due to an AE ([7]; MAD, all GDC‐2394 (n = 12)): 0
Subjects with at least one AE leading to dose modification/interruption ([7]; SAD, all GDC‐2394 (n = 24)): 0
Subjects with at least one AE leading to withdrawal from treatment ([7]; SAD, all GDC‐2394 (n = 24)): 0
Subjects with at least one AE with fatal outcome ([7]; SAD, all GDC‐2394 (n = 24)): 0
Subjects with at least one grade 3–5 AE (at greatest intensity) ([7]; SAD, all GDC‐2394 (n = 24)): 0
Subjects with at least one related AE ([7]; SAD, all GDC‐2394 (n = 24)): 6 (25.0%)
Subjects with at least one related serious AE ([7]; SAD, all GDC‐2394 (n = 24)): 0
Subjects with at least one serious AE ([7]; SAD, all GDC‐2394 (n = 24)): 0
Total number of AEs ([7]; SAD, all GDC‐2394 (n = 24)): 22
Total number of deaths ([7]; SAD, all GDC‐2394 (n = 24)): 0
Total number of subjects with at least one AE ([7]; SAD, all GDC‐2394 (n = 24)): 14 (58.3%)
Total number of subjects withdrawn from study due to an AE ([7]; SAD, all GDC‐2394 (n = 24)): 0
Cmax ([8]; C max, FE 600 mg single dose): 28000 ng/mL
half-life ([8]; T 1/2, FE 600 mg single dose): 5.3 h
mean fraction of drug excreted in urine 0 to 12 h postdose on day 7, range [9]: 12.3% to 14.8
no‐observed‐adverse‐effect level (NOAEL) [10]: 600 mg/kg/day
CYP3A4 induction potential [11]: mild‐to‐moderate
mean inhibition of IL‐1β production sustained over the 7‐day dosing period ([12]; 300 mg b.i.d.): greater than 95%
mean inhibition of IL‐1β production sustained over the 7‐day dosing period ([12]; 900 mg b.i.d.): greater than 99%
IC90 ([12]; Homo sapiens, read-out: estimated plasma IC90 for IL‐1β inhibition): ~2500 nM
maximum mean inhibition of IL‐1β production ([12]; single 150‐mg dose): greater than 97%
time for which maximum mean IL‐1β inhibition was sustained [12, 16]: ~ 8 h
maximum mean inhibition of IL‐1β production ([12]; single 450‐mg dose): greater than 97%
maximum mean inhibition of IL‐1β production ([12]; single 900‐mg dose): greater than 99%
mean inhibition of IL‐1β production ([12]; single dose of 1800 mg): greater than or equal to 99%
time for which mean IL‐1β inhibition was sustained ([12]; single dose of 1800 mg): ~ 24 h
mean inhibition of IL‐1β production [12, 21]: greater than 99%
time for which mean IL‐1β inhibition was sustained [12, 21]: 8 h
decrease of AUC0–inf with a high‐fat meal [13]: 14%
decrease of AUC0–last with a high‐fat meal [13]: 14%
decrease of Cmax with a high‐fat meal [13]: ~ 16%
C min ([14]; MAD 300 mg b.i.d.): 1820 ng/mL
C min ([14]; MAD 900 mg b.i.d.): 9080 ng/mL
interindividual variability of PK parameters, %CVs ([14]; MAD stage): less than 50%
likely achievement of steady‐state ([14]; MAD, both cohorts, from trough concentrations): ≤ 2 days
accumulation ratios for Cmax and AUC0–tau ([14]; both MAD cohorts (300 and 900 mg b.i.d.), steady‐state vs day 1): ~ 1
observed AUC relative to the preclinical prediction ([15]; 150‐mg starting dose): approximately three‐fold
DN AUC0–last ([15]; single oral 150 mg): 356 ng·h/mL/mg
CL/F ([15]; single oral 450 mg): 3390 mL/h
DN AUC0–last ([15]; single oral 450 mg): 307 ng·h/mL/mg
CL/F ([15]; single oral 900 mg): 3040 mL/h
DN AUC0–last ([15]; single oral 900 mg): 352 ng·h/mL/mg
CL/F ([15]; single oral 1800 mg): 2590 mL/h
DN AUC0–last ([15]; single oral 1800 mg): 410 ng·h/mL/mg
increases in systemic exposure with dose (dose‐normalized Cmax and AUC0–last) ([15]; single oral doses 150–1800 mg): approximately dose proportional
apparent clearance, range of mean values ([15]; single oral doses across 150–1800 mg): 2590 to 3390 mL/h

From PMC10499406 (Clinical and Translational Science, 2023)
